A short description of data set [1]: Tmax in non-fasted CD-1 mouse brain at 50 mg/kg, po by HPLC analysis. The format is ADME, organism-based. In a few lines:
(§1)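 Oral gavage 50 mg/kg (5 mg/mL in 10%DMSO/90%(30%HP-b-CD)) to non-fasted 7-9 week male CD-1 mice; brain, spinal cord and sciatic nerve homogenized in water, diluted in control mouse plasma, ACN precipitation with warfarin internal standard, HPLC; non-compartmental time-concentration analysis; 3 mice per condition.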

Data set [2] can be described thus: Tmax in non-fasted CD-1 mouse spinal cord at 50 mg/kg, po by HPLC analysis. The data set is classed as ADME, organism-based. In a few lines:
as §1

Data set [3] is described as follows: Tmax in non-fasted CD-1 mouse right sciatic nerve at 50 mg/kg, po by HPLC analysis. The format is ADME, organism-based. In a few lines: as §1
Data set [4] is described as follows: Tmax in non-fasted CD-1 mouse left sciatic nerve at 50 mg/kg, po by HPLC analysis. The format is ADME, organism-based. In a few lines: as §1
Data set [5] in a line: MRT (0 to infinity) in overnight fasted CD-1 mouse total plasma at 50 mg/kg, po by HPLC analysis. The format is ADME, organism-based. In a few lines: (§2)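 Overnight-fasted 7-9 week male CD-1 mice, food returned 4 h post-dose, given 50 mg/kg by oral gavage (5 mg/mL in 30% SBE-β-CD); plasma and brain (homogenized in MeOH/15 mM PBS) quenched with ACN internal-standard mix, HPLC; free levels calculated from mouse plasma and brain protein binding; mean ± SEM, 3 mice per time point.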

Data set [6] is described as follows: MRT (0 to infinity) in overnight fasted CD-1 mouse total brain at 50 mg/kg, po by HPLC analysis. The data set is classed as ADME, organism-based. In a few lines:
as §2

Data set [7] in a line: Volume of distribution at steady state in CD-1 mouse at 10 mg/kg, iv administered as single dose by HPLC analysis. The format is ADME, organism-based. To be noted: in vivo, read-out: Vdss. In a few lines: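 Single 10 mg/kg IV dose of enantiomeric mixture in 10%DMSO/90%(30%HP-b-CD) to 7-9 week male CD-1 mice; plasma collected over time, proteins precipitated with ACN containing warfarin internal standard, analysed by HPLC; non-compartmental analysis; mean ± SEM, 3 mice per condition.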

Data set [8] is described as follows: Activation of Mitofusin in MFN2 deficient mouse MEF cells assessed as mitochondria elongation.
The nature of data set [9]: Plasma protein binding in human assessed as bound fraction at 2 uM incubated for 120 mins by equilibrium dialysis method. The data set is classed as ADME, cell-free. To be noted: read-out: PPB (converted). For orientation: In equilibrium dialysis only unbound substance equilibrates across the membrane.
Data set [10] in a line: Plasma protein binding in mouse assessed as bound fraction at 2 uM measured after 120 mins by equilibrium dialysis method. The data set is classed as ADME, cell-free. To be noted: read-out: PPB (converted).

For orientation: Tmax means the time from dosing to the highest level. The term MRT inf denotes a mean duration of stay, worked out from the concentration-time curve. With `O=C(N[C@H]1CC[C@H](O)CC1)[C@@H]1C[C@H]1CCCc1ccccc1`, the time to peak (Tmax) in data set [1], in [2], in [3] and in data set [4] was 30 min each time. Also, the results for the MRT inf in data set [5] and in data set [6] were 115 min and 119 min, respectively.
On to `O=C(N[C@H]1CC[C@H](O)CC1)C1CC1CCCc1ccccc1` (some centres not stated), for which, in data set [7], the Vd is 0.6 L/kg.
For `O=C(CCCCCc1ccccc1)N[C@H]1CC[C@H](O)CC1`, the values for the MRT inf in data set [5] and in [6] were 60.6 min and 57.5 min, respectively.
The EC50 is the concentration giving half of the maximal effect. With `O=C(N[C@H]1CC[C@H](O)CC1)C1CCC(CCCc2ccccc2)C1` (some centres not stated), the concentration for a half-maximal effect (EC50) in data set [8] came out at 15.3 nM. For the same compound, the fraction unbound at 2 h, 2 µM in data set [9] is 0.0075; in data set [10] it was 0.012.

Values taken from ChEMBL document CHEMBL5034022, “Pharmacophore-Based Design of Phenyl-[hydroxycyclohexyl] Cycloalkyl-Carboxamide Mitofusin Activators with Improved Neuronal Activity” (J Med Chem, 2021).
